Consider seven molecules from ChEMBL document CHEMBL4808162, “Constraining the Side Chain of C-Terminal Amino Acids in Apelin-13 Greatly Increases Affinity, Modulates Signaling, and Improves the Pharmacokinetic Profile” (J Med Chem, 2021).

Broadly, the Ki is the dissociation constant of the complex between target and ligand, obtained from inhibition or displacement. A low value points to a stronger hold on the target. The term EC50 denotes the concentration giving half of the maximal effect. What is called half-life is the time in which the quantity being followed falls by half.

Data set [1] addresses T1, Apelin receptor (Homo sapiens, UniProt P35414).
T1 sequence (P35414 whole entry): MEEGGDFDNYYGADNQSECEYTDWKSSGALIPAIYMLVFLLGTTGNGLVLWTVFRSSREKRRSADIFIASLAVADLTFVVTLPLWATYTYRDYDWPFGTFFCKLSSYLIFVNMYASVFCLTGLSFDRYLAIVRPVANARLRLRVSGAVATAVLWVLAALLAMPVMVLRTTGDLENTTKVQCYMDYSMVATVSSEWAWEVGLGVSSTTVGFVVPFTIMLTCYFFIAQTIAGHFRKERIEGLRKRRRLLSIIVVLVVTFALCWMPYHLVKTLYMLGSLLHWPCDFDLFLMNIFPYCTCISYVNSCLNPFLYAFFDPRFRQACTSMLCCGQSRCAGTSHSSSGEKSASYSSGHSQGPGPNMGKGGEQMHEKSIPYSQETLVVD
Briefly: Displacement of [125I] [NIe75,Tyr77]Pyr-apelin-13 from YFP-tagged human APJ receptor expressed in HEK293 cells incubated for 1 hr by gamma counting analysis. It counts as cell-based. For orientation: Loss of bound radioactivity is the signal in a displacement assay; it reports binding, not function.

Data set [2] concerns the target T1, Apelin receptor. Briefly: Agonist activity at human APJ receptor expressed in HEK293T cells co-expressing Galphai1 RlucII assessed as dissociation of Galphai1 from Gbetta/gamma subunit measured using coelenterazine luciferase substrate incubated for 5 mins by BRET assay. It counts as functional, cell-based, HEK293. (In general: BRET reads energy transfer from a luciferase to a nearby fluorophore.)

The target in data set [3] is T1, Apelin receptor. Nature of the data set: Agonist activity at human APJ receptor expressed in HEK293T cells co-expressing PDZ-Rho-Gef-RLucll and rGFP-CAAX assessed as induction of recruitment of Galpha12 to cell membrane using coelenterazine luciferase substrate incubated for 5 mins by BRET assay. Format: functional, cell-based, HEK293.
For data set [4], the target named is T1, Apelin receptor. Briefly: Agonist activity at human APJ receptor expressed in HEK293 cells co-expressing Rlucll-beta-arrestin2 assessed as induction of beta-arrestin2 recruitment to receptor incubated for 30 mins by BRET assay. Format: functional, cell-based.
Data set [5] is described as follows: Stability in Sprague-Dawley rat plasma assessed as half life measured up to 24 hrs by UPLC-MS analysis. It counts as ADME, cell-free. The gist of the method: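 Peptide (6 μL of 1 mM aqueous solution) incubated with 27 μL male Sprague-Dawley rat plasma at 37 °C. Time points 0, 1, 2, 4, 7, 24 h, or 0–120 min for labile peptides. Reaction quenched with acetonitrile-ethanol containing N,N-dimethylbenzamide internal standard, filtered, then UPLC-MS. t1/2 from one-phase exponential decay; at least three experiments.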

Consider `CCCC[C@H](NC(=O)[C@@H]1CCCN1C(=O)CNC(=O)[C@H](CCCCN)NC(=O)[C@H](Cc1cnc[nH]1)NC(=O)[C@H](CO)NC(=O)[C@H](CC(C)C)NC(=O)[C@H](CCCNC(=N)N)NC(=O)[C@@H]1CCCN1C(=O)[C@H](CCCNC(=N)N)NC(=O)[C@@H]1CCC(=O)N1)C(=O)N[C@@H](Cc1cccc2ccccc12)C(=O)N[C@@H](Cc1ccccc1)C(=O)O`, for which the Ki at Apelin receptor [1] (hek293) came to 0.12 nM. In addition, the figures for the concentration for a half-maximal effect (EC50) at Apelin receptor [2] (hek293), on Apelin receptor [3] (hek293) and at Apelin receptor [4] (hek293) were 4.4 nM, 9.2 nM and 41 nM, respectively. In addition, the half-life in data set [5] was 24 min.

Turning to `CCCC[C@H](NC(=O)[C@@H]1CCCN1C(=O)CNC(=O)[C@H](CCCCN)NC(=O)[C@H](Cc1cnc[nH]1)NC(=O)[C@H](CO)NC(=O)[C@H](CC(C)C)NC(=O)[C@H](CCCNC(=N)N)NC(=O)[C@@H]1CCCN1C(=O)[C@H](CCCNC(=N)N)NC(=O)[C@@H]1CCC(=O)N1)C(=O)N1CCC[C@H]1C(=O)N1Cc2ccccc2C[C@@H]1C(=O)O`, the inhibition constant Ki on Apelin receptor [1] came out at 0.07 nM. The EC50 on Apelin receptor [2] turned out to be 1 nM; at Apelin receptor [3], 23 nM; on Apelin receptor [4], 10 nM. For the same molecule, in data set [5], the half-life is 48 min.

On to `CCCC[C@H](NC(=O)[C@@H]1CCCN1C(=O)CNC(=O)[C@H](CCCCN)NC(=O)[C@H](Cc1cnc[nH]1)NC(=O)[C@H](CO)NC(=O)[C@H](CC(C)C)NC(=O)[C@H](CCCNC(=N)N)NC(=O)[C@@H]1CCCN1C(=O)[C@H](CCCNC(=N)N)NC(=O)[C@@H]1CCC(=O)N1)C(=O)N[C@@H](Cc1cccc2ccccc12)C(=O)N1Cc2ccccc2C[C@@H]1C(=O)O`, for which, at Apelin receptor [1], the inhibitory constant (Ki) came to 0.09 nM. For the same molecule, the EC50 was found to be 1.6 nM at Apelin receptor [2], 15 nM on Apelin receptor [3] and 32 nM at Apelin receptor [4]. For the same molecule, the half-life in data set [5] is 204 min.

On Apelin receptor [1] (hek293), `CCCC[C@H](NC(=O)[C@@H]1CCCN1C(=O)CNC(=O)[C@H](CCCCN)NC(=O)[C@H](Cc1cnc[nH]1)NC(=O)[C@H](CO)NC(=O)[C@H](CC(C)C)NC(=O)[C@H](CCCNC(=N)N)NC(=O)[C@@H]1CCCN1C(=O)[C@H](CCCNC(=N)N)NC(=O)[C@@H]1CCC(=O)N1)C(=O)N[C@H](Cc1cccc2ccccc12)C(=O)N1Cc2ccccc2C[C@H]1C(=O)O` had an inhibitory constant (Ki) of 0.08 nM. Also, the EC50 at Apelin receptor [2] (hek293) came out at 4.2 nM; at Apelin receptor [3] (hek293), 28 nM; on Apelin receptor [4] (hek293), 33 nM. In addition, the half-life in data set [5] is 366 min.

In the case of `CCCC[C@H](NC(=O)[C@@H]1CCCN1C(=O)CNC(=O)[C@H](CCCCN)NC(=O)[C@H](Cc1cnc[nH]1)NC(=O)[C@H](CO)NC(=O)[C@H](CC(C)C)NC(=O)[C@H](CCCNC(=N)N)NC(=O)[C@@H]1CCCN1C(=O)[C@H](CCCNC(=N)N)NC(=O)[C@@H]1CCC(=O)N1)C(=O)N1CCC[C@H]1C(=O)NC(Cc1ccccc1)(Cc1ccccc1)C(=O)O`, on Apelin receptor [1], the inhibition constant Ki was 0.04 nM. The half-maximal effective concentration (EC50) at Apelin receptor [2] turned out to be 1.5 nM; at Apelin receptor [3], 10 nM; at Apelin receptor [4], 19 nM. Further, the half-life in data set [5] was 30 min.

Molecule `CCCC[C@H](NC(=O)[C@@H]1CCCN1C(=O)CNC(=O)[C@H](CCCCN)NC(=O)[C@H](Cc1cnc[nH]1)NC(=O)[C@H](CO)NC(=O)[C@H](CC(C)C)NC(=O)[C@H](CCCNC(=N)N)NC(=O)[C@@H]1CCCN1C(=O)[C@H](CCCNC(=N)N)NC(=O)[C@@H]1CCC(=O)N1)C(=O)N1CCC[C@H]1C(=O)N1Cc2cc(OCc3ccccc3)ccc2C[C@@H]1C(=O)O` came in with an inhibition constant Ki on Apelin receptor [1] of 0.19 nM. Moreover, the concentration for a half-maximal effect (EC50) is 3.4 nM on Apelin receptor [2], 22 nM at Apelin receptor [3] and 45 nM on Apelin receptor [4].

`CCCC[C@H](NC(=O)[C@@H]1CCCN1C(=O)CNC(=O)[C@H](CCCCN)NC(=O)[C@H](Cc1cnc[nH]1)NC(=O)[C@H](CO)NC(=O)[C@H](CC(C)C)NC(=O)[C@H](CCCNC(=N)N)NC(=O)[C@@H]1CCCN1C(=O)[C@H](CCCNC(=N)N)NC(=O)[C@@H]1CCC(=O)N1)C(=O)N1CCC[C@H]1C(=O)N[C@H]1Cc2c(ccc3ccccc23)CN(CC(=O)O)C1=O`: the Ki on Apelin receptor [1] is 1.7 nM. For the same molecule, the results for the EC50 on Apelin receptor [2], on Apelin receptor [3] and at Apelin receptor [4] were 6.4 nM, 74 nM and 221 nM, respectively.
